Active and inactive are the calls of the source.
Legend:
[1] = (§1) Upregulation of Cdt1 expression in human CL1-5 cells at 0.01 ug/mL by RT-PCR analysis after 24 to 48 hrs by Western blot; type: functional, cell-based
Procedure, shortened: (§2)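 CL1-5 cells were exposed to the test agent for 24 and 48 h. Cdt1 and CDC6 protein levels were then assessed by Western blot.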

HUVEC = test: Toxicity against HUVEC; type: cell-based; settings: human
[2] = Upregulation of Cdt1 expression in human CL1-5 cells at 0.01 ug/mL by RT-PCR analysis after 24 to 48 hrs; type: functional, cell-based
HCT-8 = test: Anticancer activity against human HCT8 cells after 72 hrs by sulforhodamine B assay; type: functional; settings: HCT-8, 72 h
[3] = Upregulation of CDC6 expression in human CL1-5 cells at 0.01 ug/mL by RT-PCR analysis after 24 to 48 hrs; type: functional, cell-based
HT-29 [4] = test: Anticancer activity against human HT-29 cells xenografted in athymic nude mouse assessed as median time to end point at 20 mg/kg, iv qd for 29 days; type: functional
Procedure, shortened: (§3)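 Male athymic nude mice carrying human HT-29 colorectal adenocarcinoma xenografts, with a vehicle-treated control group. Dosing was 20 mg/kg given either i.v. once daily (qd) to the end of the study or i.v./i.p. twice daily (bid) to the end. Read-outs were median time to endpoint (TTE), maximum group body weight loss and treatment-related deaths. Significance threshold was P < 0.05.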

HT-29 [5] = test: Anticancer activity against human HT-29 cells xenografted in athymic nude mouse assessed as median time to end point at 20 mg/kg, ip bid for 29 days; type: functional; settings: route intraperitoneal; procedure, shortened: as §3
HT-29 [6] = test: Anticancer activity against human HT-29 cells xenografted in athymic nude mouse assessed as median time to end point at 20 mg/kg, iv bid for 29 days; type: functional
Procedure, shortened: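 Male athymic nude mice bearing HT-29 human colorectal adenocarcinoma xenografts. Drug dosed i.v./i.p. at 20 mg/kg twice daily (bid) to end of study. A vehicle-treated group served as control. The read-out was median time to endpoint (TTE) per group, with maximum group body weight loss and treatment-related deaths tracked. Significance was judged at P < 0.05.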

[7] = as §1; type: functional, cell-based; procedure, shortened: as §2; remark: listed apart in the source
A549 = test: Anticancer activity against human A549 cells after 72 hrs by sulforhodamine B assay; type: functional; settings: A549, 72 h
DU-145 = test: Anticancer activity against human DU145 cells after 72 hrs by sulforhodamine B assay; type: functional; settings: DU-145, 72 h
[8] = Toxicity against athymic nude mouse xenografted with human HT-29 cells assessed as mortality at 20 mg/kg, iv qd measured on day 12; type: organism-based; design: dose 20 mg/kg, route intravenous; settings: in vivo, read-out: Activity; procedure, shortened: as §3
[9] = Toxicity against athymic nude mouse xenografted with human HT-29 cells assessed as mortality at 20 mg/kg, iv bid measured on day 19; type: organism-based; design: dose 20 mg/kg, route intravenous; settings: in vivo, read-out: Activity; procedure, shortened: as §3
KB = test: Anticancer activity against human KB cells after 72 hrs by sulforhodamine B assay; type: functional

In the case of `COc1ccc2c3c(c4cc(OC)c(OC)cc4c2c1)C[C@H]1COCCN1C3`, the Activity [1] is reported as “inactive”, the GI50 (HUVEC) is reported as 320 nM and the Activity [2] is reported as “inactive”. The GI50 (HCT-8) was 9 nM, the Activity [3] was “inactive” and the Time (HT-29 [4]) was 21.3 days. The Time (HT-29 [5]) was 20.9 days, the Time (HT-29 [6]) was 20.9 days and the Activity [7] was “inactive”. For the same compound, the GI50 (A549) was 23 nM, the GI50 (DU-145) was 67 nM and the mortality [8] was 1.1%. For the same compound, the mortality [9] was 7.2% and the GI50 (KB) was 37 nM.
